Holding throughout (assay type): functional
In experiment [1] the test system is Mus musculus. The experiment can be described thus: Number of survivors on 30th day at dose 5 mg/kg/day in 10 mice implanted with P388 leukemia cell line.
The subject of experiment [2] is Mus musculus. Nature of the experiment: Number of survivors on 30th day at dose 7 mg/kg/day in 10 mice implanted with P388 leukemia cell line.
Experiment [3] has as its system Mus musculus. Nature of the experiment: Number of survivors on 60th day at dose 15 mg/kg/day in 10 mice implanted with P388 leukemia cell line.
The test system of experiment [4] is Mus musculus. The experiment can be described thus: Number of survivors on 60th day at dose 4 mg/kg/day in 10 mice implanted with P388 leukemia cell line.
Experiment [5] deals with Mus musculus. Nature of the experiment: Percent increase in life span at dose 17.5 mg/kg/day in 10 mice implanted with P388 leukemia cell line.
Experiment [6] has as its system Mus musculus. Nature of the experiment: Number of survivors on 60th day at dose 10 mg/kg/day in 10 mice implanted with P388 leukemia cell line.
Experiment [7] deals with Mus musculus. Nature of the experiment: Number of survivors of DBA2 mice on 60th day after inoculation with L1210 leukemia cell line intravenously at a dose of 15 mg/kg/day; 0/10. To be noted: route intravenous.
The subject of experiment [8] is Mus musculus. Nature of the experiment: Percent increase in life span at dose 7 mg/kg/day in 10 mice implanted with P388 leukemia cell line. The gist of the method:
(§1)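 Female DBA2 mice inoculated iv on day 0 with 10^4 P388 cells; single iv treatment on day 1 with drug as sulfate salt in physiological saline. Survival followed; %ILS from all deaths and survivors as (T/C × 100) − 100, maximal MST 30 days; survivors counted on days 30 and 60. Most experiments confirmed three times.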

For experiment [9], the system named is Mus musculus. Nature of the experiment: Percent increase in life span of DBA2 mice after inoculation with L1210 leukemia intravenously at a dose of 15 mg/kg per day. To be noted: route intravenous.
The test system of experiment [10] is Mus musculus. Nature of the experiment: Number of survivors of DBA2 mice on 30th day after inoculation with L1210 leukemia cell line intravenously at a dose of 15 mg/kg/day; 0/10. To be noted: route intravenous.
Experiment [11] concerns Mus musculus. Nature of the experiment: Number of survivors on 30th day at dose 15 mg/kg/day in 10 mice implanted with P388 leukemia cell line.
Experiment [12] deals with Mus musculus. Nature of the experiment: Percent increase in life span at dose 4 mg/kg/day in 10 mice implanted with P388 leukemia cell line. Particulars: Mus musculus, P388. The gist of the method:
as §1

Experiment [13] has as its system Mus musculus. Nature of the experiment: Percent increase in life span at dose 14 mg/kg/day in 10 mice implanted with P388 leukemia cell line. The gist of the method:
as §1

The test system of experiment [14] is Mus musculus. Nature of the experiment: Number of survivors on 30th day at dose 17.5 mg/kg/day in 9 mice implanted with P388 leukemia cell line.
Experiment [15] concerns Mus musculus. The experiment can be described thus: Number of survivors on 30th day at dose 10 mg/kg/day in 10 mice implanted with P388 leukemia cell line.
For experiment [16], the system named is Mus musculus. Nature of the experiment: Number of survivors on 30th day at dose 14 mg/kg/day in 10 mice implanted with P388 leukemia cell line.
For experiment [17], the system named is Mus musculus. The experiment can be described thus: Percent increase in life span at dose 10 mg/kg/day in 10 mice implanted with P388 leukemia cell line. An outline of the steps:
as §1

Experiment [18] deals with Mus musculus. The experiment can be described thus: Percent increase in life span at dose 5 mg/kg/day in 10 mice implanted with P388 leukemia cell line. The gist of the method: as §1
Experiment [19] deals with Mus musculus. The experiment can be described thus: Number of survivors on 60th day at dose 17.5 mg/kg/day in 9 mice implanted with P388 leukemia cell line.
Experiment [20] relates to Mus musculus. The experiment can be described thus: Number of survivors on 30th day at dose 4 mg/kg/day in 10 mice implanted with P388 leukemia cell line.
Experiment [21] relates to Mus musculus. Nature of the experiment: Number of survivors on 60th day at dose 14 mg/kg/day in 10 mice implanted with P388 leukemia cell line.
The test system of experiment [22] is Mus musculus. Nature of the experiment: Percent increase in life span at dose 12.5 mg/kg/day in 10 mice implanted with P388 leukemia cell line. An outline of the steps: as §1
Experiment [23] relates to Mus musculus. Nature of the experiment: Number of survivors on 60th day at dose 5 mg/kg/day in 10 mice implanted with P388 leukemia cell line.
Experiment [24] relates to Mus musculus. The experiment can be described thus: Number of survivors on 60th day at dose 7 mg/kg/day in 10 mice implanted with P388 leukemia cell line. An outline of the steps: as §1
The test system of experiment [25] is Mus musculus. Nature of the experiment: Number of survivors on 60th day at dose 12.5 mg/kg/day in 10 mice implanted with P388 leukemia cell line.
The subject of experiment [26] is Mus musculus. The experiment can be described thus: Number of survivors on 30th day at dose 12.5 mg/kg/day in 10 mice implanted with P388 leukemia cell line.
In experiment [27] the test system is Mus musculus. Nature of the experiment: Number of survivors on 60th day at dose 50 mg/kg/day in 10 mice implanted with P388 leukemia cell line; 0/10.
Experiment [28] deals with Mus musculus. Nature of the experiment: Number of survivors on 30th day at dose 70 mg/kg/day in 10 mice implanted with P388 leukemia cell line; 0/10.
Experiment [29] has as its system Mus musculus. The experiment can be described thus: Percent increase in life span at dose 40 mg/kg/day in 10 mice implanted with P388 leukemia cell line. An outline of the steps:
as §1

Experiment [30] deals with Mus musculus. Nature of the experiment: Number of survivors on 60th day at dose 70 mg/kg/day in 10 mice implanted with P388 leukemia cell line. An outline of the steps: as §1
The subject of experiment [31] is Mus musculus. The experiment can be described thus: Number of survivors on 30th day at dose 60 mg/kg/day in 10 mice implanted with P388 leukemia cell line; 3/10.
The subject of experiment [32] is Mus musculus. Nature of the experiment: Number of survivors on 30th day at dose 50 mg/kg/day in 10 mice implanted with P388 leukemia cell line; 1/10.
For experiment [33], the system named is Mus musculus. Nature of the experiment: Percent increase in life span at dose 20 mg/kg/day in 10 mice implanted with P388 leukemia cell line. The gist of the method: as §1
For experiment [34], the system named is Mus musculus. The experiment can be described thus: Number of survivors on 60th day at dose 60 mg/kg/day in 10 mice implanted with P388 leukemia cell line; 2/10.
Experiment [35] has as its system Mus musculus. The experiment can be described thus: Number of survivors on 30th day at dose 40 mg/kg/day in 10 mice implanted with P388 leukemia cell line; 1/10.
Experiment [36] concerns Mus musculus. The experiment can be described thus: Percent increase in life span at dose 50 mg/kg/day in 10 mice implanted with P388 leukemia cell line. An outline of the steps:
as §1

In experiment [37] the test system is Mus musculus. Nature of the experiment: Number of survivors on 60th day at dose 20 mg/kg/day in 10 mice implanted with P388 leukemia cell line; 0/10.
In experiment [38] the test system is Mus musculus. Nature of the experiment: Percent increase in life span at dose 70 mg/kg/day in 10 mice implanted with P388 leukemia cell line. An outline of the steps:
as §1

Experiment [39] has as its system Mus musculus. Nature of the experiment: Number of survivors on 60th day at dose 40 mg/kg/day in 10 mice implanted with P388 leukemia cell line; 1/10.
The subject of experiment [40] is Mus musculus. Nature of the experiment: Number of survivors on 30th day at dose 20 mg/kg/day in 10 mice implanted with P388 leukemia cell line; 0/10.
Experiment [41] relates to Mus musculus. Nature of the experiment: Percent increase in life span at dose 60 mg/kg/day in 10 mice implanted with P388 leukemia cell line. An outline of the steps:
as §1

What is called ILS is the gain in survival time of treated over control animals, in per cent.

For the molecule `CCOC(=O)[C@@H](NC(=O)[C@@]1(O)[C@H](O)[C@]2(CC)C=CCN3CC[C@@]4(c5cc([C@@]6(C(=O)OC)C[C@H]7C[N@](CCc8c6[nH]c6ccccc86)C[C@](O)(CC)C7)c(OC)cc5N(C)[C@@]14C)[C@@H]32)C(C)C`, the Survivors with Mus musculus [1] is recorded as 0; in the experiment on Mus musculus [2] it was 0; with Mus musculus [3] it was 2; in the experiment with Mus musculus [4], 1; in the experiment on Mus musculus [6], 0; in the experiment on Mus musculus [7], 0. For the same molecule, the Survivors in the experiment with Mus musculus [10] is on record as 0; with Mus musculus [11] it was 3; with Mus musculus [14], 0; in the experiment with Mus musculus [15] it was 0; in the experiment on Mus musculus [16], 2; in the experiment with Mus musculus [19], 0. Also, the Survivors in the experiment on Mus musculus [20] is 1; in the experiment on Mus musculus [21], 0; in the experiment with Mus musculus [23] it was 0; in the experiment with Mus musculus [24] it was 0; with Mus musculus [25], 0; in the experiment with Mus musculus [26], 2. In addition, in the experiment on Mus musculus [5], the increase in life span (ILS) at 17.5 mg/kg/day came out at 22.2%. The ILS at 7 mg/kg/day in the experiment on Mus musculus [8] is 40%. The molecule further showed an ILS at 15 mg/kg/day in the experiment on Mus musculus [9] of 67%. The molecule further registered an ILS at 4 mg/kg/day in the experiment with Mus musculus [12] of 13.5%. The ILS at 14 mg/kg/day with Mus musculus [13] was 108%. Besides, the ILS at 10 mg/kg/day in the experiment on Mus musculus [17] was found to be 53.4%. The same molecule registered an ILS at 5 mg/kg/day in the experiment on Mus musculus [18] of 17.2%. Moreover, in the experiment with Mus musculus [22], the ILS at 12.5 mg/kg/day is 82.6%.

Take `CCOC(=O)[C@H](Cc1ccc(O)cc1)NC(=O)[C@@]1(O)[C@H](O)[C@]2(CC)C=CCN3CC[C@@]4(c5cc([C@@]6(C(=O)OC)C[C@H]7C[N@](CCc8c6[nH]c6ccccc86)C[C@](O)(CC)C7)c(OC)cc5N(C)[C@@]14C)[C@@H]32`: the Survivors in the experiment on Mus musculus [27] is recorded as 0; in the experiment with Mus musculus [28], 0; with Mus musculus [30], 0; in the experiment on Mus musculus [31], 3; in the experiment with Mus musculus [32], 1; with Mus musculus [34], 2. The Survivors was found to be 1 in the experiment on Mus musculus [35], 0 in the experiment with Mus musculus [37], 1 in the experiment on Mus musculus [39] and 0 with Mus musculus [40]. In addition, the ILS at 40 mg/kg/day in the experiment with Mus musculus [29] worked out at 53.3%. This molecule also showed an increase in life span (ILS) at 20 mg/kg/day in the experiment on Mus musculus [33] of 29.9%. This molecule came in with an increase in lifespan (ILS) at 50 mg/kg/day in the experiment with Mus musculus [36] of 49.5%. In the experiment on Mus musculus [38], this molecule gave an ILS at 70 mg/kg/day of 49.5%. This molecule had an ILS at 60 mg/kg/day with Mus musculus [41] of 49.5%.

The values are drawn from ChEMBL document CHEMBL1122917, “Vinblastin-23-oyl amino acid derivatives: chemistry, physicochemical data, toxicity, and antitumor activities against P388 and L1210 leukemias” (J Med Chem, 1985).
